Target: T1, Prostaglandin G/H synthase 1 (Ovis aries, UniProt P05979)
T1 sequence (P05979 whole entry): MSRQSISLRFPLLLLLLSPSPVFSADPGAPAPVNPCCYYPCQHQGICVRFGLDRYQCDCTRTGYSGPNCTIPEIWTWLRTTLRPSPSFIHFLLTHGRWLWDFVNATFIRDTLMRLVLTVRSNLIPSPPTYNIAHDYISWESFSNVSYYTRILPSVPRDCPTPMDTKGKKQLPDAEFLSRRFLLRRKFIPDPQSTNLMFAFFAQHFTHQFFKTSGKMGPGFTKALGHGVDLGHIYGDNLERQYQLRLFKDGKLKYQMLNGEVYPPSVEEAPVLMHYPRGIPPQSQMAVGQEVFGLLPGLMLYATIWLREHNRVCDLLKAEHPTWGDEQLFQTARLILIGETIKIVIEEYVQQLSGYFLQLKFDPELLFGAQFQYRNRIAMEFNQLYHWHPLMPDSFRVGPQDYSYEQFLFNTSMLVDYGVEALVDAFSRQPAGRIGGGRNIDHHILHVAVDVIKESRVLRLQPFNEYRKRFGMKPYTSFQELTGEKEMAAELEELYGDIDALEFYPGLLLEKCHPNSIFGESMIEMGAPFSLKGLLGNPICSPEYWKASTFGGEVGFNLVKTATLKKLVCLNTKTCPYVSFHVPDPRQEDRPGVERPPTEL
Experiment: Inhibition of ovine COX1 using arachidonic acid as substrate incubated for 1 min prior to substrate addition measured for 25 secs by TMPD-based chromogenic assay
Outline: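 COX-1 purified from ram seminal vesicles by chromatography. Reaction in Tris HCl buffer (100 mM, pH 8.0) with hematin, EDTA (3 mM) and enzyme, preincubated with test compound at 25 °C for 1 min. Started with arachidonic acid plus TMPD. Nonenzymatic oxidation subtracted before calculating percent inhibition.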

Row | Compound | IC50
1 | CC(Oc1cc(=O)oc2ccccc12)C(=O)NC12CC3CC(C)(CC(C)(C3)C1)C2 (mixture of isomers) | 3.33 µM
2 | CC(Oc1cc(=O)oc2ccccc12)C(=O)Nc1ccc(N2CCOCC2=O)cc1 (racemic) | 4.6 µM
3 | Cc1c(Cl)cccc1NC(=O)C(C)Oc1cc(=O)oc2ccccc12 (racemic) | 4.61 µM
4 | CC(Oc1cc(=O)oc2ccccc12)C(=O)Nc1ccc(F)cc1F (racemic) | 1.64 µM
5 | COc1ccc(NC(=O)C(C)Oc2cc(=O)oc3ccccc23)cc1 (racemic) | 2.26 µM
6 | CC(Oc1cc(=O)oc2ccccc12)C(=O)Nc1ccc(C(F)(F)F)cc1C#N (racemic) | 9.6 µM
7 | CC(Oc1cc(=O)oc2ccccc12)C(=O)N1CCCC1 (racemic) | 13.7 µM
8 | CC(Oc1cc(=O)oc2ccccc12)C(=O)N1CCOCC1 (racemic) | 5.03 µM
9 | CC(Oc1cc(=O)oc2ccccc12)C(=O)Nc1cccc2c(=O)[nH]ccc12 (racemic) | 2.98 µM
10 | CC(Oc1cc(=O)oc2ccccc12)C(=O)Nc1ccncc1 (racemic) | 9.64 µM

Reference: ChEMBL document CHEMBL2157877, “Synthesis and pharmacological evaluation of N-substituted 2-(2-oxo-2H-chromen-4-yloxy)propanamide as cyclooxygenase inhibitors” (Bioorg Med Chem Lett, 2012)
